From ChEMBL document CHEMBL3853323, “Small Antimicrobial Agents Based on Acylated Reduced Amide Scaffold” (J Med Chem, 2016)
Converted amounts (≈) assume the structure as drawn. The source made the active and inactive calls. No cut-off for these calls is given here.

How the values were obtained:
Escherichia coli [1] = test: Antibacterial activity against Escherichia coli ATCC 25922 after 16 to 20 hrs by two fold serial dilution method; type: functional
Outline: (§1)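 MIC as lowest concentration giving complete inhibition of growth after 20 h; at least three independent experiments, each in duplicate.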

Pseudomonas aeruginosa = test: Antibacterial activity against Pseudomonas aeruginosa ATCC 27853 after 16 to 20 hrs by two fold serial dilution method; type: functional; outline: as §1
Klebsiella pneumoniae = test: Antibacterial activity against Klebsiella pneumoniae ATCC 13383 after 16 to 20 hrs by two fold serial dilution method; type: functional; outline: as §1
Staphylococcus aureus [2] = test: Antibacterial activity against methicillin-resistant Staphylococcus aureus ATCC 33591 after 16 to 20 hrs by two fold serial dilution method; type: functional
Outline: (§2)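 Broth MIC: the lowest concentration giving complete growth inhibition after 20 h. Run at least three times, in duplicate each time.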

[3] = test system: Staphylococcus epidermidis; test: Antibacterial activity against methicillin-resistant Staphylococcus epidermidis RP62A after 16 to 20 hrs by two fold serial dilution method; type: functional; outline: as §2
Enterococcus faecalis = test: Antibacterial activity against vancomycin resistant Enterococcus faecalis ATCC 700802 after 16 to 20 hrs by two fold serial dilution method; type: functional; outline: as §2
[4] = Hemolytic activity in human RBC after 1 hr; type: ADME, cell-based, Erythrocyte; conditions: human red blood cells
Outline: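 Fresh K2EDTA human RBCs, PBS-washed, as 5% v/v suspension mixed 1:1 with compound dilutions, 37 °C for 1 h. Supernatant after centrifugation diluted in PBS, A540 read. % hemolysis relative to 2% Triton X-100 (positive) and PBS (negative). At least three runs, each in duplicate.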

[5] = Cytotoxicity against human HK2 cells assessed as cell viability after 24 hrs by MTT assay; type: toxicity, cell-based, HK-2
Outline: (§3)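 Cells seeded at 5×10^4 per well and left 12 h, then exposed 24 h to compound at 100, 50, 25, 12.5 or 6.25 μg/mL diluted in medium. Medium replaced, MTT added for 4 h, solubilized 12 h at 37 °C, A550 read; viability % = (A − Ablank)/(Acontrol − Ablank) × 100. Run at least three times.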

[6] = Cytotoxicity against human K562 cells assessed as cell viability after 24 hrs by MTT assay; type: toxicity, cell-based; outline: as §3
[7] = Selectivity ratio of IC50 for human HK2 cells to MIC for methicillin-resistant Staphylococcus aureus ATCC 33591; type: ADME, cell-based
[8] = Selectivity ratio of IC50 for human K562 cells to MIC for methicillin-resistant Staphylococcus aureus ATCC 33591; type: ADME, cell-based
Staphylococcus aureus [9] = test: Bactericidal activity against methicillin-resistant Staphylococcus aureus ATCC 33591 assessed as disruption of bacterial membrane at 25 ug/ml after 2 hrs by DAPI staining based fluorescence microscopy; type: functional
Outline: (§4)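 Mid-log MRSA was exposed to compound at 37 °C for 2 h, pelleted and washed three times in PBS. Cells were stained sequentially with PI (5 µg/mL) and DAPI (10 µg/mL), 15 min each on ice in the dark. Imaged with a 100× oil objective; DAPI channel 460 nm, PI channel 620 nm.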

Staphylococcus aureus [10] = test: Bactericidal activity against methicillin-resistant Staphylococcus aureus ATCC 33591 assessed as disruption of bacterial membrane at 25 ug/ml after 2 hrs by propidium iodide staining based fluorescence microscopy; type: functional; outline: as §4
Staphylococcus aureus [11] = test: Bactericidal activity against methicillin-resistant Staphylococcus aureus ATCC 33591 for 10 mins to 2 hrs by time kill assay; type: functional
Outline: (§5)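 MRSA grown to mid-log in TSB was diluted to 10^6 CFU/mL. […] Samples were diluted 10^2–10^4-fold and plated on TSB agar. CFU were counted after overnight incubation at 37 °C and plotted against time.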

Staphylococcus aureus [12] = test: Bactericidal activity against methicillin-resistant Staphylococcus aureus ATCC 33591 at 25 to 50 ug/ml for 10 mins to 2 hrs by time kill assay; type: functional; outline: as §5
Staphylococcus aureus [13] = test: Antibacterial activity against methicillin-resistant Staphylococcus aureus ATCC 33591 at 0.5 times MIC after 14 passages; type: functional
Outline: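 Resistance passaging: the starting MIC was measured as in the MIC assay. Bacteria from the 1/2 MIC well seeded the next day's assay. Repeated daily for 14 passages.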

Escherichia coli [14] = test: Inhibition of biofilm formation in Escherichia coli ATCC 25922 at 0.6 ug/ml incubated overnight by crystal violet staining based assay; type: functional
Outline: (§6)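 Overnight culture diluted 1:100 into 10% MHII broth, incubated with compound overnight at 37 °C. Growth read at OD600, then biomass stained with crystal violet; CV OD divided by growth OD and normalized to untreated control. Triplicate, mean ± STDEV.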

Acinetobacter baumannii [15] = test: Inhibition of biofilm formation in Acinetobacter baumannii at 0.6 ug/ml incubated overnight by crystal violet staining based assay; type: functional; outline: as §6
Escherichia coli [16] = test: Inhibition of biofilm formation in Escherichia coli ATCC 25922 at 2 ug/ml incubated overnight by crystal violet staining based assay; type: functional; outline: as §6
Acinetobacter baumannii [17] = test: Inhibition of biofilm formation in Acinetobacter baumannii at 2 ug/ml incubated overnight by crystal violet staining based assay; type: functional; outline: as §6
Staphylococcus aureus [18] = test: Antibacterial activity against methicillin-resistant Staphylococcus aureus induced ventilator-associated pneumonia bearing Wistar rat model assessed as reduction in lung infiltrated proinflammatory cells at 10 mg/kg, iv measured after 1 to 3 days by hematoxylin and eosin staining based light microscopy; type: functional, organism-based
Outline: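 Male Wistar rats (6‒8 weeks, ~200 g) were fasted at least 12 h and given urethane 1 g/kg i.p. Pneumonia was induced by slow intratracheal injection of 100 μL PBS with 2×10^5 CFU/mL MRSA under mechanical ventilation. Compound was given at 10 mg/kg i.v. via tail vein. H&E-stained lung sections were scored for neutrophil infiltration and alveolar integrity over time, five random sections each.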

Rattus norvegicus = test: Antiinflammatory activity in methicillin-resistant Staphylococcus aureus induced ventilator-associated pneumonia bearing Wistar rat model assessed as reduction in TNF-alpha levels in bronchoalveolar lavage fluid at 10 mg/kg, iv measured after 1 to 3 days by ELISA; type: functional, organism-based
Outline: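 Same MRSA pneumonia rat model with 10 mg/kg i.v. tail-vein dosing. Rats were sacrificed and exsanguinated. Lungs were lavaged through a tracheal needle with 1 mL sterile PBS for six cycles. Specimens were homogenized and TNF-α was measured by ELISA.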

## NCCCC[C@H](N)C(=O)N[C@@H](Cc1ccccc1)CN(CC(=O)NCC12CC3CC(CC(C3)C1)C2)C(=O)CC12CC3CC(CC(C3)C1)C2
Escherichia coli [1]
  MIC: 3.12 µg/mL (≈ 4.73 µM)
Pseudomonas aeruginosa
  MIC: 6.25 µg/mL (≈ 9.47 µM)
Klebsiella pneumoniae
  MIC: 6.25 µg/mL (≈ 9.47 µM)
Staphylococcus aureus [2]
  MIC: 1.56 µg/mL (≈ 2.36 µM)
[3]
  MIC: 3.12 µg/mL (≈ 4.73 µM)
Enterococcus faecalis
  MIC: 6.25 µg/mL (≈ 9.47 µM)
[4]
  HC50 at 1 h: 85 µg/mL
[5]
  IC50 at 24 h: 86.3 µg/mL (≈ 131 µM)
[6]
  IC50 at 24 h: 83.2 µg/mL (≈ 126 µM)
[7]
  selectivity ratio: > 50
[8]
  selectivity ratio: > 50
Staphylococcus aureus [9]
  Activity: Active
Staphylococcus aureus [10]
  Activity: Active
Staphylococcus aureus [11]
  Activity: Dose-dependent effect
Staphylococcus aureus [12]
  Activity: Active
Staphylococcus aureus [13]
  Activity: Active
Escherichia coli [14]
  inhibition at 0.6 µg/mL: > 50%
Acinetobacter baumannii [15]
  inhibition at 0.6 µg/mL: > 50%
Escherichia coli [16]
  inhibition: Active
Acinetobacter baumannii [17]
  inhibition: Active
Staphylococcus aureus [18]
  Activity: Active
Rattus norvegicus
  Activity: Active
